Bioassay records deposited in PubChem by The Scripps Research Institute Molecular Screening Center.
TAAR1 antag: human TAAR1 antagonists, primary screen, Fluo-8 calcium fluorescence, CHO RD-HGA16 cells; Trace amine-associated receptor 1 (Homo sapiens), Q96RJ0; antagonist; inhibition, % at 3 µM; hit rate 1.5% among 360,000; AID 624466, 2012;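 active = inhibition above a per-plate cutoff, the mean inhibition of test compounds on that plate plus 3 SD, cut at about 49% in these data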
Target sequence (Q96RJ0 whole entry, looked up): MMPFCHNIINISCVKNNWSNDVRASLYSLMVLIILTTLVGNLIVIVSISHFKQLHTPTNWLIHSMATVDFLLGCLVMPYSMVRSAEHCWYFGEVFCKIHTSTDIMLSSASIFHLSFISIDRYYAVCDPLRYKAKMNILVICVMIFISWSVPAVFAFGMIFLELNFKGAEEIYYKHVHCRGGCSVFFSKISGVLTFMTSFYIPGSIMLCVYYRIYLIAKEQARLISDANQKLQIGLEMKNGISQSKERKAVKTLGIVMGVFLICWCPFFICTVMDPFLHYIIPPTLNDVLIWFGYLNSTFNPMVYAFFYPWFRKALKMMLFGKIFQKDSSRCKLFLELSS
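System: CHO RD-HGA16 cells bearing hTAAR1. Reagent: EC80 β-phenethylamine stimulus. Schedule: seeding 17-24 h prior, 75-min 37 °C, 30-min RT dye loading. Signal: Fluo-8 intracellular calcium dye fluorescence, real-time kinetic reads. Read-out: % inhibition from peak post-agonist over basal fluorescence ratio. Benchmarks: vehicle wells and EC80 agonist wells. Replicates: n of 1.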
M1 ag: human M1 muscarinic receptor agonists, primary screen, Fluo-8 calcium fluorescence, CHO-K1 cells, HTS | CHO-K1 hM1, agonist mode; 0% DMSO, 100% acetylcholine EC100 | activation, % at 3 µM | hit rate 0.33% among 360,000;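 active = activation above the run's mean compound activation plus 3 SD, cut at about 16% in these data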;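 also: peak over basal fluorescence ratio within a 140 s kinetic read after compound addition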
CHRM1 PAM: human M1 muscarinic receptor positive allosteric modulators, primary screen, CHO-K1 cells, Fluo-8 calcium fluorescence, 1536-well. Muscarinic acetylcholine receptor M1 (Homo sapiens), P11229. CHO-K1 hM1, ACh EC20; 0% = ACh EC20, 100% = maximal ACh. activation, % at 3 µM. hit rate 0.088% among 360,000; in the data active = activation above about 19%, passing the limit was not always enough
M1 antag: human M1 muscarinic receptor antagonists, primary screen, CHO-K1 cells, Fluo-8 calcium fluorescence, 1536-well. Muscarinic acetylcholine receptor M1 (Homo sapiens), P11229. CHO-K1 hM1, ACh EC80 antagonist. inhibition, % at 3 µM. hit rate 1.3% among 360,000;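 active = percent inhibition above its own plate's cutoff, namely the mean of that plate's compound wells plus 3 SD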;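 also: peak over basal fluorescence ratio during 140 s after agonist addition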
HTR2A ag: mouse Htr2a agonists via beta-arrestin recruitment, primary screen, cell-based, luminescence; 5-hydroxytryptamine receptor 2A (Mus musculus), P35363; CHO-K1 mHTR2A beta-arrestin complementation; percent of 30 µM serotonin response; activation, % at 7.6 µM; hit rate 0.66% among 360,000; AID 624169, 2012;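 active = activation above a run cutoff, the mean activation of all tested compounds plus 3 SD, cut at about 14% in these data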
TAAR1 ag: human TAAR1 agonists, primary screen, Fluo-8 calcium fluorescence, CHO RD-HGA16 cells | vehicle wells 0%, saturating PEA agonist 100% | activation, % at 3 µM | Trace amine-associated receptor 1 (Homo sapiens), Q96RJ0 | hit rate 0.99% among 360,000 | AID 624467, 2012;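 active = activation above the mean activation of all test compounds in the run plus 3 SD, cut at about 38% in these data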
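Signal – calcium-sensitive Fluo-8 signal, excitation 470-495, emission 515-575 nm · System – RD-HGA16 (CHO) cells co-expressing Gα16 and hTAAR1 · Incubation – 17-24 h seeding, 75 min 37 °C dye, 30 min RT · Compound dosing – 3 µM single concentration · Repeats – no replicates (n 1)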
MOR ag counter: OPRM1 agonists via beta-arrestin recruitment, confirmation, counter-screen for mouse HTR2A agonist project, cell-based, luminescence, single concentration; activation, % at 9.3 µM; shares compounds with HTR2A ag; hit rate 5.3% among 2,300; U2OS OPRM1 beta-arrestin PathHunter; DMSO 0%, DAMGO 9.3 µM 100%;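 active = mean activation above the mean of DMSO-only wells plus 3 SD, cut at about 0.5% in these data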
m5-HT2A ag conf: mouse HTR2A agonists, beta-arrestin recruitment, confirmation, cell-based, luminescence, CHO-K1 PathHunter, triplicate; shares compounds with HTR2A ag; DMSO 0%, 30 µM serotonin 100%; activation, % at 7.6 µM; hit rate 19% among 2,300; AID 624381, 2012;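 active = mean activation across triplicates above the hit threshold derived in the original primary screen, cut at about 15% in these data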
Each line names hits and unclear results; the compound was inactive in the other large screens (follow-up assays come after a bar, where shown). Sampled rows, rich in hits. Any-hit rate of the full collection: about 3.9%.

O=[N+]([O-])c1cc(-c2ccn[nH]2)ccc1Cl	none
CCOC(=O)c1c(NC(C)=O)sc(/C(C)=N/Nc2ccc(C(=O)O)cc2)c1C	none
COc1ccc(/C=N/NC(=O)CCN2CCN(c3ccccc3)CC2)c(OC)c1OC	none
Cc1ccc(Nc2nc(N)nc(CN3CCN(c4ccccc4)CC3)n2)cc1Cl	HTR2A ag 15 | MOR ag counter inactive | m5-HT2A ag conf 70
Cc1cc(OCC(=O)OCC(=O)NCc2ccco2)ccc1Cl	HTR2A ag 15 | MOR ag counter inactive | m5-HT2A ag conf inactive
COC(=O)c1cc2c(C)nn(C)c2s1	HTR2A ag 23 | MOR ag counter inactive | m5-HT2A ag conf inactive
COc1ccccc1CCn1cnc(-c2ccccc2F)c1CC(C)C	none (no result: M1 ag, CHRM1 PAM, M1 antag, HTR2A ag)
Cc1csc2c(N3CCC(C(=O)O)CC3)ncnc12	none
Clc1ccc(CN2CCN(c3ncccn3)CC2)c(Cl)c1	HTR2A ag 16 | MOR ag counter inactive | m5-HT2A ag conf 103
COC(=O)[C@]1(C)N[C@H](CN(C)C(=O)Nc2ccc(Cl)cc2)[C@@H]2C(=O)N(Cc3ccccc3)C(=O)[C@@H]21	HTR2A ag 18 | MOR ag counter inactive | m5-HT2A ag conf inactive
CCN(C[C@H]1N[C@@](CC)(C(=O)OC)[C@H]2C(=O)N(C)C(=O)[C@@H]12)C(=O)c1ccc(C(C)(C)C)cc1	none
C#CC[N+]1(CC#Cc2ccccc2)CCCC1	none
CN(C)CCCNC(=O)c1c(N)[nH]c(C(=O)c2ccc(Br)cc2)c1-c1ccc(Br)cc1	none (no result: M1 ag, CHRM1 PAM, M1 antag, HTR2A ag)
COc1ccccc1CNC(=O)C1CCC(CNS(=O)(=O)c2ccc(F)cc2)CC1 (stereo unspecified)	HTR2A ag 21 | MOR ag counter inactive | m5-HT2A ag conf inactive
CCS(=O)(=O)Nc1cccc(-c2nc3cccnc3s2)c1	none
CC(=O)NCc1nc2ccccc2n1C(C)C	HTR2A ag 18 | MOR ag counter inactive | m5-HT2A ag conf inactive
Cc1csc2c(N3CCN(C(=O)Nc4ccc(OC(F)(F)F)cc4)CC3)ncnc12	HTR2A ag 14 | MOR ag counter inactive | m5-HT2A ag conf inactive
N/C(=N\O)c1ccccc1-n1cccc1	HTR2A ag 15 | MOR ag counter inactive | m5-HT2A ag conf inactive
COc1cc(C(=O)N2CCC(NC(=O)C(Cc3ccccc3C)NC(C)=O)CC2)cc(OC)c1OC (stereo unspecified)	none
Cc1ccccc1N1CC(C(=O)N2CCc3ccccc32)CC1=O (stereo unspecified)	HTR2A ag 17 | MOR ag counter inactive | m5-HT2A ag conf inactive
CC(C)CCNC(=O)CCn1c(=S)oc2ccccc21	HTR2A ag 19 | MOR ag counter inactive | m5-HT2A ag conf inactive
CSc1ncccc1C(=O)OCC(=O)NC(C)CCc1ccccc1 (stereo unspecified)	none
CCc1nc2ccc(C(=O)NCCOc3ccc(OC)cc3)cn2c1N(C)Cc1nccn1C	none
Cc1ccc2nc(NC(=O)CSCC(=O)Nc3cc(C)on3)sc2c1	HTR2A ag 19 | MOR ag counter inactive | m5-HT2A ag conf inactive
CCOC(=O)N1CCN(Cc2ccc3c(c2)OCO3)CC1	HTR2A ag 37 | MOR ag counter inactive | m5-HT2A ag conf 107
Cc1noc(C)c1S(=O)(=O)NCc1ccc2c(c1)OCO2	HTR2A ag 31.5 | MOR ag counter inactive | m5-HT2A ag conf inactive
OCc1ccccc1CNCc1ccccc1	none
COc1ccc(COCC(O)CN2CCc3ccccc3C2)cc1OC (stereo unspecified)	HTR2A ag 21.4 | MOR ag counter inactive | m5-HT2A ag conf inactive
Cc1c(C(=O)Nc2ccc(-c3nnc4n3CCCCC4)cc2)oc2ccc(Br)cc12	HTR2A ag 18 | MOR ag counter inactive | m5-HT2A ag conf inactive
Cc1ccc(-c2csc(N/N=C/c3ccco3)n2)cc1	none
CCCC[n+]1ccn(-c2nc3ccccc3nc2[N-]S(=O)(=O)c2ccc(C)cc2)c1	none
CN1CCN(NC(=S)NC(C)(C)CC(C)(C)C)CC1	none
O=C(Nc1ccc(F)cc1)C1C2CCC3C(CCC21)C3(Cl)Cl (stereo unspecified)	none
CC1CC(C)CN(C(=O)c2ccc3c(c2)OCCO3)C1 (stereo unspecified)	none
Cc1cc(Br)ccc1NC(=O)C1C2CCC(O2)C1C(=O)O (stereo unspecified)	none
CCCCNc1c(-c2cccnc2)nc2nc(C)cc(C)n12	HTR2A ag 20.2 (no result: M1 ag, CHRM1 PAM, M1 antag) | MOR ag counter inactive | m5-HT2A ag conf inactive
CN1C(C(=O)NCc2cccc(C(F)(F)F)c2)CC2Cn3c(nc4cc(Cl)c(Cl)cc43)C21 (stereo unspecified)	HTR2A ag 20 | MOR ag counter inactive | m5-HT2A ag conf inactive
O=C(Cc1cccc(NC(=O)C2CCCN(C(=O)CCc3ccccc3)C2)c1)Nc1ccc(C(=O)N2CCOCC2)cc1 (stereo unspecified)	none
CC(C)=C[C@H]1C[C@H](C)[C@H]2CC[C@H](C)c3c(O[C@@H]4OC[C@@H](O)[C@H](O)C4O)c(O)c(C)c1c32 (stereo partly specified)	none
Cc1ccc(NC(=O)NNC(=O)CSC2CCc3ccccc32)c(C)c1 (stereo unspecified)	none (no result: M1 ag, CHRM1 PAM, M1 antag, HTR2A ag)
COc1ccc(OCCCCN(C)Cc2ccccc2)cc1	none
O=C(CNC(=O)c1sc2ccccc2c1Cl)NC1CC1	none
CCS(=O)(=O)Nc1ccc(-c2nc3cccnc3s2)cc1	HTR2A ag 26.9 | MOR ag counter inactive | m5-HT2A ag conf inactive
Cc1cc(=O)[nH]c(SCC(=O)Nc2ccc(F)c([N+](=O)[O-])c2)n1	HTR2A ag 28 | MOR ag counter inactive | m5-HT2A ag conf inactive
CC(C)OC(=O)c1nnn(-c2nonc2N)c1CN1CCc2ccccc2C1	none
